Results taken from the M2OR odorant receptor database.

How the values were obtained:
Settings in all cases: stereoisomer not certain
OR10R2 (Homo sapiens) = target: T1, OR10R2 (Homo sapiens) (UniProt Q8NGX6)
T1 sequence (whole entry): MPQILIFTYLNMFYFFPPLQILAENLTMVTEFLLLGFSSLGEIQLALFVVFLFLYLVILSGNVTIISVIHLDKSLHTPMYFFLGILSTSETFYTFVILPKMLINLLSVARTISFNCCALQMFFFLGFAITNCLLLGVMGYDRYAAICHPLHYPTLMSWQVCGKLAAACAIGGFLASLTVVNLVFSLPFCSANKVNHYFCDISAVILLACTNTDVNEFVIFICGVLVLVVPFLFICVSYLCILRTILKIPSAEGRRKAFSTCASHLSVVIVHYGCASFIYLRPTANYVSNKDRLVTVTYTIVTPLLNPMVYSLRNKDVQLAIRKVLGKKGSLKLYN
Summary of the method: (§1)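 Each entry records the cell line, G-protein, co-transfected protein and tags used. Methods varied with the source, often transient luciferase assays in mammalian cell lines. A receptor–molecule pair is called responsive (active) if the original authors judged its signal statistically different from baseline and non-responsive (inactive) otherwise.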

OR10S1 (Homo sapiens) = target: T2, OR10S1 (Homo sapiens) (UniProt Q8NGN2)
T2 sequence (whole entry): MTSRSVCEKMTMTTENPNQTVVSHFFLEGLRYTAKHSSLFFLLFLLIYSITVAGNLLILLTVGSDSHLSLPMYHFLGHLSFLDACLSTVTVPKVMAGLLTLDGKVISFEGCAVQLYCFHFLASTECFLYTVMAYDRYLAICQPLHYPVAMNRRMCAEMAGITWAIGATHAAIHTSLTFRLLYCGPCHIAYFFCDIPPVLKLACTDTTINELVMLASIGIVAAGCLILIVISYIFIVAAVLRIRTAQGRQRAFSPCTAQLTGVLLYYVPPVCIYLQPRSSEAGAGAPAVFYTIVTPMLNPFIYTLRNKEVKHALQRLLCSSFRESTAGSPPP
Summary of the method: as §1

OR10T2 (Homo sapiens) = target: T3, OR10T2 (Homo sapiens) (UniProt Q8NGX3)
T3 sequence (whole entry): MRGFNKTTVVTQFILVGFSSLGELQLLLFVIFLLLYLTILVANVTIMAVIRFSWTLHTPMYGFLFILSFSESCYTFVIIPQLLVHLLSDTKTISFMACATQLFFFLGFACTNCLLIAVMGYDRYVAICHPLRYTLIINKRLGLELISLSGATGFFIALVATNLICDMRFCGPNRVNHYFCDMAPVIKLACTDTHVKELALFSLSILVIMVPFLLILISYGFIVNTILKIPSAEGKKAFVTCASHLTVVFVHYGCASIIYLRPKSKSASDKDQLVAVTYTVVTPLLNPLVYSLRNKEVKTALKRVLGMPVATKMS
Summary of the method: as §1

OR10V1 (Homo sapiens) = target: T4, OR10V1 (Homo sapiens) (UniProt Q8NGI7)
T4 sequence (whole entry): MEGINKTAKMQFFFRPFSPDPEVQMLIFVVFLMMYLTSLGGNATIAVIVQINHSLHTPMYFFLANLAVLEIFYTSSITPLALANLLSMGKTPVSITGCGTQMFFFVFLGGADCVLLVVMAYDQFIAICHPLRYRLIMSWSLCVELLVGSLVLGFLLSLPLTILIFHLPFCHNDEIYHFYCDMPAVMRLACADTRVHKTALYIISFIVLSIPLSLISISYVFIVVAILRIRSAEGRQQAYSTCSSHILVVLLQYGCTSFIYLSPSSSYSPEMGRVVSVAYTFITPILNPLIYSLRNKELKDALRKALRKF
Summary of the method: as §1

OR10W1 (Homo sapiens) = target: T5, OR10W1 (Homo sapiens) (UniProt Q8NGF6)
T5 sequence (whole entry): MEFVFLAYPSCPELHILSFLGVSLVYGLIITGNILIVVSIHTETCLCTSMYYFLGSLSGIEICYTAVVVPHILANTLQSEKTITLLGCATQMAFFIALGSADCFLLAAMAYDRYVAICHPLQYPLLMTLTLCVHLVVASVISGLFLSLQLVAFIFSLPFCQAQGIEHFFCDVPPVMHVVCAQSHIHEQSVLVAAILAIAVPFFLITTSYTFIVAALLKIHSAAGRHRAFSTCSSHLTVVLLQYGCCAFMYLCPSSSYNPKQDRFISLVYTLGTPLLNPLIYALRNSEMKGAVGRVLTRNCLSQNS
Summary of the method: as §1

OR10X1 (Homo sapiens) = target: T6, OR10X1 (Homo sapiens) (UniProt Q8NGY0)
T6 sequence (whole entry): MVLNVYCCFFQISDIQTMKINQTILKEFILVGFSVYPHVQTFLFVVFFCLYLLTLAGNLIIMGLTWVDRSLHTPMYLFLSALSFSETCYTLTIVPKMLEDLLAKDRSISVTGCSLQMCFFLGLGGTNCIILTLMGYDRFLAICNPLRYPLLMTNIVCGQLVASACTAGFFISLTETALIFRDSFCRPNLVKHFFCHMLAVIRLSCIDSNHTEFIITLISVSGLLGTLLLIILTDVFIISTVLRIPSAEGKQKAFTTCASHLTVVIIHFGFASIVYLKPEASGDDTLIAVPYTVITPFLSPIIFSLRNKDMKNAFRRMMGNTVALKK
Summary of the method: as §1

OR10Z1 (Homo sapiens) = target: T7, OR10Z1 (Homo sapiens) (UniProt Q8NGY1)
T7 sequence (whole entry): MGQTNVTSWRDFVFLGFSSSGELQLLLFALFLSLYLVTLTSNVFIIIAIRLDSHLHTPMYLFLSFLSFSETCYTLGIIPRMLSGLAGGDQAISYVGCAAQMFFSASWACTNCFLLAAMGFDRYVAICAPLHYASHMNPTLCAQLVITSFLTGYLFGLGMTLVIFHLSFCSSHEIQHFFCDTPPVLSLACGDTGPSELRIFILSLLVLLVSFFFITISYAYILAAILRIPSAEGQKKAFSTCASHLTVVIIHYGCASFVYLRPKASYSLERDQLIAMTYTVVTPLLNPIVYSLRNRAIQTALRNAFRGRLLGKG
Summary of the method: as §1

OR11A1 (Homo sapiens) = target: T8, OR11A1 (Homo sapiens) (UniProt Q9GZK7)
T8 sequence (whole entry): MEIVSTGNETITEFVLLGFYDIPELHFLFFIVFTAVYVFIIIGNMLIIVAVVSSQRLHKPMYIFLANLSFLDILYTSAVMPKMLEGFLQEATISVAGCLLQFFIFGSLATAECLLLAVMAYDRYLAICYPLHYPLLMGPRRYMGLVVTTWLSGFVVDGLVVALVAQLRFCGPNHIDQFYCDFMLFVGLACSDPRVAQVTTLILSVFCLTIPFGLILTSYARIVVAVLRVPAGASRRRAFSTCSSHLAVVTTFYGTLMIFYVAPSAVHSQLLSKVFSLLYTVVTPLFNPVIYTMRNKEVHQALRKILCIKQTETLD
Summary of the method: as §1

OR11G2 (Homo sapiens) = target: T9, OR11G2 (Homo sapiens) (UniProt Q8NGC1)
T9 sequence (whole entry): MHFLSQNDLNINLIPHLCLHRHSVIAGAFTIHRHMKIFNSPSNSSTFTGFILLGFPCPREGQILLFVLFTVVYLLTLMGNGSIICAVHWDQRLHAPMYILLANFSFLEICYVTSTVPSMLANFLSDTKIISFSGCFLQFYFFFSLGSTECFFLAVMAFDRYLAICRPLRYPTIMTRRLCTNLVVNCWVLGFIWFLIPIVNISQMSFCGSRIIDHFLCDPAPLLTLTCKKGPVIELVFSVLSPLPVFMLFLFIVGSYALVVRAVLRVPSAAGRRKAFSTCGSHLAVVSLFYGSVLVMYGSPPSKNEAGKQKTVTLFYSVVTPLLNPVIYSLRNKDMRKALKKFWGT
Summary of the method: as §1

OR11H1 (Homo sapiens) = target: T10, OR11H1 (Homo sapiens) (UniProt Q8NG94)
T10 sequence (whole entry): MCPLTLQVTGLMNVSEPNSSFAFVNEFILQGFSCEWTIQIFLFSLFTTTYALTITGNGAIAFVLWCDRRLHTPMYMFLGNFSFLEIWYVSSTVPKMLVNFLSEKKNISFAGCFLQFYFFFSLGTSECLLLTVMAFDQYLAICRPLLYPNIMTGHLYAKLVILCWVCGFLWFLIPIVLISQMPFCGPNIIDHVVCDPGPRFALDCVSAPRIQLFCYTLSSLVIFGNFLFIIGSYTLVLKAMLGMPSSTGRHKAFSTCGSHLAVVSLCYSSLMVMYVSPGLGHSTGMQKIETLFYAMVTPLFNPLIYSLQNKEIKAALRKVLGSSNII
Summary of the method: as §1

| SMILES | odorant receptor agonist call (OR10R2 (Homo sapiens)) | odorant receptor agonist call (OR10S1 (Homo sapiens)) | odorant receptor agonist call (OR10T2 (Homo sapiens)) | odorant receptor agonist call (OR10V1 (Homo sapiens)) | odorant receptor agonist call (OR10W1 (Homo sapiens)) | odorant receptor agonist call (OR10X1 (Homo sapiens)) | odorant receptor agonist call (OR10Z1 (Homo sapiens)) | odorant receptor agonist call (OR11A1 (Homo sapiens)) | odorant receptor agonist call (OR11G2 (Homo sapiens)) | odorant receptor agonist call (OR11H1 (Homo sapiens)) |
| --- | --- | --- | --- | --- | --- | --- | --- | --- | --- | --- |
| CCCC(S)CCOC(C)=O (centres undefined) | inactive | inactive | inactive | inactive | inactive | inactive | inactive | inactive | inactive | inactive |
| CCCCCCCCCCCCCCCCCC(=O)OC |  | inactive |  |  |  |  |  |  |  |  |
| CC1=C(O)C(=O)C(C)O1 (centres undefined) | inactive | inactive | inactive | inactive | inactive | inactive | inactive | inactive | inactive | inactive |
| CC(CO)CS (centres undefined) | inactive | inactive | inactive | inactive | inactive | inactive | inactive | inactive | inactive | inactive |
| CC(=O)O |  | inactive |  |  |  |  |  |  |  |  |
| CC(C)=CCCC(C)=CCCC(C)=CCO |  | inactive |  |  |  |  |  |  |  |  |
| CC1=C(O)C(=O)OC1C (centres undefined) | inactive | inactive | inactive | inactive | inactive | inactive | inactive | inactive | inactive | inactive |
| CC1CCCCCCCCCCCCC(=O)C1 (centres undefined) | inactive | inactive | inactive | inactive | inactive | inactive | inactive | inactive | inactive | inactive |
| CCCCC(=O)C(C)=O |  | inactive |  |  |  |  |  |  |  |  |
| CCCCCCCCCCCCO |  | active |  |  |  |  |  |  |  |  |
| CC(O)C(=O)[O-].[H+] (centres undefined) |  | inactive |  |  |  |  |  |  |  |  |
| CCC1OC(C)=C(O)C1=O (centres undefined) | inactive | inactive | inactive | inactive | inactive | inactive | inactive | inactive | inactive | inactive |
| CCCCCCCCCCCC(=O)O |  | inactive |  |  |  |  |  |  |  |  |
| CCC(=O)O |  | inactive |  |  |  |  |  |  |  |  |
| CCCCCCC=CCCC=O | inactive | inactive | inactive | inactive | inactive | inactive | inactive | inactive | inactive | inactive |
| CCCCOCC(C)O (centres undefined) |  | inactive |  |  |  |  |  |  |  |  |
| CCCCCC(=O)C(C)C(C)=O (centres undefined) | inactive | inactive | inactive | inactive | inactive | inactive | inactive | inactive | inactive | inactive |
